Test results from ChEMBL document CHEMBL1221279, “Synthesis, biological evaluation, and structure-activity relationship study of novel cytotoxic aza-caffeic acid derivatives” (Bioorg Med Chem, 2010).

System: not listed separately
Test: Cytotoxicity against human Bel7404 cells after 72 hrs by MTT assay
Assay type: functional, cell-based
Details: BEL-7404, 72 h
How it was run: (§1)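 Cells grown in MEM with 10% fetal calf serum, penicillin and streptomycin at 37 °C, 5% CO2. Exponentially growing cells seeded in quadruplicate at 5 × 10³ per well and left 24 h before compounds (DMSO stocks) were added. After 72 h exposure, MTT added for 4 h at 37 °C, formazan dissolved in DMSO, read at 570 nm. IC50 read graphically from dose–response curves.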

Q: With `COCOc1ccc(/C=C/C(=O)N2CCN(Cc3ccc(Cl)c(Cl)c3)CC2)cc1OCOC` as the molecule, how does the IC50 read?
A: > 200 µM

Q: For `O=C(/C=C/c1ccc(O)c(O)c1)NCCc1c[nH]c2ccccc12`, which IC50 is on record?
A: > 200 µM

Q: Which IC50 does the source give for `O=C(/C=C/c1ccccc1)NNC(=O)c1ccccc1O` here?
A: 21.2 µM

Q: With `COc1ccc(/C=C/C(=O)NCCc2c[nH]c3ccccc23)cc1OC` as the molecule, how does the IC50 read?
A: > 200 µM

Q: For `COc1ccc(/C=C/C(=O)N2CCN(Cc3ccc(Cl)c(Cl)c3)CC2)cc1OC`, which IC50 is on record?
A: 85.7 µM

System: A549
Test: Cytotoxicity against human A549 cells after 72 hrs by MTT assay
Assay type: functional, cell-based
Details: A549, 72 h
How it was run: as §1

Q: With `COCOc1ccc(/C=C/C(=O)N2CCN(Cc3ccc(Cl)c(Cl)c3)CC2)cc1OCOC` as the molecule, how does the IC50 read?
A: 107 µM

Q: With `O=C(/C=C/c1ccc(O)c(O)c1)NCCc1c[nH]c2ccccc12` as the molecule, how does the IC50 read?
A: > 200 µM

Q: With `O=C(/C=C/c1ccccc1)NNC(=O)c1ccccc1O` as the molecule, how does the IC50 read?
A: 72.6 µM

Q: For `COc1ccc(/C=C/C(=O)NCCc2c[nH]c3ccccc23)cc1OC`, which IC50 is on record?
A: > 200 µM

Q: For `COc1ccc(/C=C/C(=O)N2CCN(Cc3ccc(Cl)c(Cl)c3)CC2)cc1OC`, which IC50 is on record?
A: > 200 µM

System: not listed separately
Test: Cytotoxicity against human LS 174T cells after 72 hrs by MTT assay
Assay type: functional, cell-based
Details: LS174T
How it was run: as §1

Q: For `COCOc1ccc(/C=C/C(=O)N2CCN(Cc3ccc(Cl)c(Cl)c3)CC2)cc1OCOC`, which IC50 is on record?
A: 139 µM

Q: Which IC50 does the source give for `O=C(/C=C/c1ccc(O)c(O)c1)NCCc1c[nH]c2ccccc12` here?
A: 8.4 µM

Q: Which IC50 does the source give for `O=C(/C=C/c1ccccc1)NNC(=O)c1ccccc1O` here?
A: 20.1 µM

Q: With `COc1ccc(/C=C/C(=O)NCCc2c[nH]c3ccccc23)cc1OC` as the molecule, how does the IC50 read?
A: > 200 µM

Q: With `COc1ccc(/C=C/C(=O)N2CCN(Cc3ccc(Cl)c(Cl)c3)CC2)cc1OC` as the molecule, how does the IC50 read?
A: > 200 µM

System: HeLa
Test: Cytotoxicity against human HeLa cells after 72 hrs by MTT assay
Assay type: functional, cell-based
Details: not given
How it was run: as §1

Q: With `COCOc1ccc(/C=C/C(=O)N2CCN(Cc3ccc(Cl)c(Cl)c3)CC2)cc1OCOC` as the molecule, how does the IC50 read?
A: 29.1 µM

Q: For `O=C(/C=C/c1ccc(O)c(O)c1)NCCc1c[nH]c2ccccc12`, which IC50 is on record?
A: 2.7 µM

Q: Which IC50 does the source give for `O=C(/C=C/c1ccccc1)NNC(=O)c1ccccc1O` here?
A: 73.1 µM

Q: For `COc1ccc(/C=C/C(=O)NCCc2c[nH]c3ccccc23)cc1OC`, which IC50 is on record?
A: > 200 µM

Q: Which IC50 does the source give for `COc1ccc(/C=C/C(=O)N2CCN(Cc3ccc(Cl)c(Cl)c3)CC2)cc1OC` here?
A: 76.6 µM

System: PC-3
Test: Cytotoxicity against human PC3 cells after 72 hrs by MTT assay
Assay type: functional, cell-based
Details: PC-3, 72 h
How it was run: as §1

Q: For `COCOc1ccc(/C=C/C(=O)N2CCN(Cc3ccc(Cl)c(Cl)c3)CC2)cc1OCOC`, which IC50 is on record?
A: 7.4 µM

Q: Which IC50 does the source give for `O=C(/C=C/c1ccc(O)c(O)c1)NCCc1c[nH]c2ccccc12` here?
A: > 200 µM

Q: Which IC50 does the source give for `O=C(/C=C/c1ccccc1)NNC(=O)c1ccccc1O` here?
A: 40.9 µM

Q: With `COc1ccc(/C=C/C(=O)NCCc2c[nH]c3ccccc23)cc1OC` as the molecule, how does the IC50 read?
A: > 200 µM

Q: For `COc1ccc(/C=C/C(=O)N2CCN(Cc3ccc(Cl)c(Cl)c3)CC2)cc1OC`, which IC50 is on record?
A: > 200 µM

System: BGC-823
Test: Cytotoxicity against human BGC823 cells after 72 hrs by MTT assay
Assay type: functional, cell-based
Details: BGC-823, 72 h
How it was run: as §1

Q: With `COCOc1ccc(/C=C/C(=O)N2CCN(Cc3ccc(Cl)c(Cl)c3)CC2)cc1OCOC` as the molecule, how does the IC50 read?
A: 64.4 µM

Q: Which IC50 does the source give for `O=C(/C=C/c1ccc(O)c(O)c1)NCCc1c[nH]c2ccccc12` here?
A: > 200 µM

Q: Which IC50 does the source give for `O=C(/C=C/c1ccccc1)NNC(=O)c1ccccc1O` here?
A: 46 µM

Q: Which IC50 does the source give for `COc1ccc(/C=C/C(=O)NCCc2c[nH]c3ccccc23)cc1OC` here?
A: > 200 µM

Q: Which IC50 does the source give for `COc1ccc(/C=C/C(=O)N2CCN(Cc3ccc(Cl)c(Cl)c3)CC2)cc1OC` here?
A: > 200 µM

System: KB
Test: Cytotoxicity against human KB cells after 72 hrs by MTT assay
Assay type: functional, cell-based
Details: not given
How it was run: as §1

Q: Which IC50 does the source give for `COCOc1ccc(/C=C/C(=O)N2CCN(Cc3ccc(Cl)c(Cl)c3)CC2)cc1OCOC` here?
A: 3.7 µM

Q: With `O=C(/C=C/c1ccc(O)c(O)c1)NCCc1c[nH]c2ccccc12` as the molecule, how does the IC50 read?
A: 85.7 µM

Q: With `O=C(/C=C/c1ccccc1)NNC(=O)c1ccccc1O` as the molecule, how does the IC50 read?
A: 20.1 µM

Q: Which IC50 does the source give for `COc1ccc(/C=C/C(=O)NCCc2c[nH]c3ccccc23)cc1OC` here?
A: > 200 µM

Q: Which IC50 does the source give for `COc1ccc(/C=C/C(=O)N2CCN(Cc3ccc(Cl)c(Cl)c3)CC2)cc1OC` here?
A: 69.2 µM

System: not listed separately
Test: Cytotoxicity against human HO8910 cells after 72 hrs by MTT assay
Assay type: functional, cell-based
Details: HO-8910, 72 h
How it was run: as §1

Q: For `COCOc1ccc(/C=C/C(=O)N2CCN(Cc3ccc(Cl)c(Cl)c3)CC2)cc1OCOC`, which IC50 is on record?
A: 69.7 µM

Q: For `O=C(/C=C/c1ccc(O)c(O)c1)NCCc1c[nH]c2ccccc12`, which IC50 is on record?
A: > 200 µM

Q: For `O=C(/C=C/c1ccccc1)NNC(=O)c1ccccc1O`, which IC50 is on record?
A: 190 µM

Q: With `COc1ccc(/C=C/C(=O)NCCc2c[nH]c3ccccc23)cc1OC` as the molecule, how does the IC50 read?
A: > 200 µM

Q: Which IC50 does the source give for `COc1ccc(/C=C/C(=O)N2CCN(Cc3ccc(Cl)c(Cl)c3)CC2)cc1OC` here?
A: 121 µM

System: not listed separately
Test: Cytotoxicity against human ECA109 cells after 72 hrs by MTT assay
Assay type: functional, cell-based
Details: ECa-109, 72 h
How it was run: as §1

Q: Which IC50 does the source give for `COCOc1ccc(/C=C/C(=O)N2CCN(Cc3ccc(Cl)c(Cl)c3)CC2)cc1OCOC` here?
A: 7.4 µM

Q: Which IC50 does the source give for `O=C(/C=C/c1ccc(O)c(O)c1)NCCc1c[nH]c2ccccc12` here?
A: > 200 µM

Q: With `O=C(/C=C/c1ccccc1)NNC(=O)c1ccccc1O` as the molecule, how does the IC50 read?
A: 41.4 µM

Q: With `COc1ccc(/C=C/C(=O)NCCc2c[nH]c3ccccc23)cc1OC` as the molecule, how does the IC50 read?
A: > 200 µM

Q: Which IC50 does the source give for `COc1ccc(/C=C/C(=O)N2CCN(Cc3ccc(Cl)c(Cl)c3)CC2)cc1OC` here?
A: > 200 µM

System: CNE
Test: Cytotoxicity against human CNE cells after 72 hrs by MTT assay
Assay type: functional, cell-based
Details: not given
How it was run: as §1

Q: For `COCOc1ccc(/C=C/C(=O)N2CCN(Cc3ccc(Cl)c(Cl)c3)CC2)cc1OCOC`, which IC50 is on record?
A: > 200 µM

Q: For `O=C(/C=C/c1ccc(O)c(O)c1)NCCc1c[nH]c2ccccc12`, which IC50 is on record?
A: > 200 µM

Q: For `O=C(/C=C/c1ccccc1)NNC(=O)c1ccccc1O`, which IC50 is on record?
A: 43.7 µM

Q: For `COc1ccc(/C=C/C(=O)NCCc2c[nH]c3ccccc23)cc1OC`, which IC50 is on record?
A: > 200 µM

Q: Which IC50 does the source give for `COc1ccc(/C=C/C(=O)N2CCN(Cc3ccc(Cl)c(Cl)c3)CC2)cc1OC` here?
A: > 200 µM

System: K562
Test: Cytotoxicity against human K562 cells after 72 hrs by MTT assay
Assay type: functional, cell-based
Details: K562, 72 h
How it was run: as §1

Q: For `COCOc1ccc(/C=C/C(=O)N2CCN(Cc3ccc(Cl)c(Cl)c3)CC2)cc1OCOC`, which IC50 is on record?
A: 19.3 µM

Q: With `O=C(/C=C/c1ccc(O)c(O)c1)NCCc1c[nH]c2ccccc12` as the molecule, how does the IC50 read?
A: > 200 µM

Q: With `O=C(/C=C/c1ccccc1)NNC(=O)c1ccccc1O` as the molecule, how does the IC50 read?
A: 0.9 µM

Q: Which IC50 does the source give for `COc1ccc(/C=C/C(=O)NCCc2c[nH]c3ccccc23)cc1OC` here?
A: > 200 µM

Q: For `COc1ccc(/C=C/C(=O)N2CCN(Cc3ccc(Cl)c(Cl)c3)CC2)cc1OC`, which IC50 is on record?
A: 70.8 µM

System: HL-60
Test: Cytotoxicity against human HL60 cells after 72 hrs by MTT assay
Assay type: functional, cell-based
Details: HL-60, 72 h
How it was run: as §1

Q: With `COCOc1ccc(/C=C/C(=O)N2CCN(Cc3ccc(Cl)c(Cl)c3)CC2)cc1OCOC` as the molecule, how does the IC50 read?
A: 31 µM

Q: For `O=C(/C=C/c1ccc(O)c(O)c1)NCCc1c[nH]c2ccccc12`, which IC50 is on record?
A: 124 µM

Q: With `O=C(/C=C/c1ccccc1)NNC(=O)c1ccccc1O` as the molecule, how does the IC50 read?
A: 39.3 µM

Q: With `COc1ccc(/C=C/C(=O)NCCc2c[nH]c3ccccc23)cc1OC` as the molecule, how does the IC50 read?
A: > 200 µM

Q: With `COc1ccc(/C=C/C(=O)N2CCN(Cc3ccc(Cl)c(Cl)c3)CC2)cc1OC` as the molecule, how does the IC50 read?
A: 140 µM
